L major viab – Leishmania major promastigote growth inhibition; 9% of 200,000 active; inhibition, % at 10 µM; Leishmania major promastigotes, resazurin fluorescence viability; in the data active = inhibition above about 50%;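 also: promastigotes grown with compound for 44 hours at 28 °C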
ROMK primary – modulates human ROMK potassium channel activity; Tet-inducible ROMK, thallium flux fluorescence; actives lie on both sides; B-score at 10 µM; 2% of 130,000 active;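 active = signal ratio slope over the read window, or its plate-corrected B-score, at least 3 SD from the plate mean, either direction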;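 also: B-score of the F/F0 ratio slope over 7 to 12 s after thallium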
Diaphorase act – counter-screen for diaphorase-based assays: diaphorase activators and chemical reducers; activation factor at 20 µM; Diaphorase/resazurin coupled assay, resorufin fluorescence, 16 min; active compounds read high; 1 = vehicle wells, 0 = NADH-free wells; 0.005% of 190,000 active; AID 1229;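 active = diaphorase activity raised at least twofold by the compound at 20 µM; inactive = activation factor below 2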
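test system = bacterial diaphorase enzyme (C. kluyveri) | quantity = enzyme 0.07 U/mL final | reagent = NADH substrate 0.114 mM plus resazurin dye 0.1 mM, final | incubation = 16 min enzyme reaction, ambient temperature | buffer or medium = HEPES pH 7.4 buffer with MgCl2 and Tween 20 | signal = fluorescence of resorufin, 544 nm excitation, 590 nm emission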
WT yeast gro inh – growth inhibition of WT yeast, mitochondrial fusion screen; mitochondrial fusion phenotypic screen, WT strain; inhibition, % at 10 µM; 2.1% of 190,000 active; AID 1362; in the data active = inhibition above about 58%; tested in S. cerevisiae
Cl transport mod – modulates chloride dependent transport by human KCC2; AID 1456; KCC2 cells, thallium flux FluoZin-2 fluorescence; 2.2% of 190,000 active; B-score of Tl+ flux slope (higher = more flux/activation; lower = inhibition) at 10 µM;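 active = thallium flux slope and its plate-corrected score both differing from the plate sample mean at a set confidence after two filtering rounds, in either direction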;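 also: slope of fluorescence scaled to starting intensity during 10 to 20 s after thallium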
Diaph inh CS – diaphorase inhibition or chemical oxidation counter-screen; diaphorase resazurin-to-resorufin fluorescence, NADH, 16 min; bacterial (C. kluyveri) enzyme, not human; inhibition, % at 20 µM; 0.69% of 190,000 active; AID 1217;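 active = primary screen inhibition at 20 µM above a set limit, cut at about 50% in these data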;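 also: plate controls were DMSO with full reaction for no effect and wells lacking NADH for full effect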
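Benchmarks: positive control wells lacking NADH, neutral wells with DMSO only. System: bacterial diaphorase enzyme (C. kluyveri). Input: 0.14 U/mL diaphorase, enzyme working solution. Detection: resorufin fluorescence, excitation 544 nm, emission 590 nm. Times: 16-min room-temperature incubation before reading.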
ROMK retest – retested hit modulating human ROMK potassium channel; AID 1917; 54% of 3,000 active; ROMK thallium flux, fluorescence ratio; active compounds read low; normalized thallium flux (F/F0 slope) at 10 µM; shares compounds with ROMK primary;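 active = Flux at 10 µM at least 3 SD below or above vehicle control mean in one or both replicates; inconclusive = no clear call, values can overlap the other calls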
An asterisk follows results filed as active; i = inactive; ? = inconclusive; nt = not tested or not shown. An excerpt weighted towards active compounds, which were near 12% of everything screened.

SMILES	L major viab	ROMK primary	Diaphorase act	WT yeast gro inh	Cl transport mod	Diaph inh CS	ROMK retest
O=C(O)CCCCCN1C(=O)/C(=C/c2ccncc2)SC1=S	43	-4.2*	1	-33	0.11	-2	0.048*
COC(=O)N/N=C/c1cn(Cc2ccccc2F)c2ccccc12	nt	-3.4*	nt	nt	-0.35	nt	0.059*
Cc1c(C(=O)Nc2ccc(F)cc2)c2ccccn2c1CCc1ccncc1	12	nt	0.9	24	-0.67	6	nt
Cc1cc(/C=N/n2cnnc2)c(C)n1-c1cc(Cl)ccc1Cl	28	nt	0.9	41	-0.86	9	?
CCOc1cccc(C2C(C(=O)c3ccc(C)o3)=C(O)C(=O)N2c2nccs2)c1 (stereo not given)	-10	-5.4*	0.8	-11	-2.2	16	0.038*
COc1ccccc1N(CC(=O)N(CC(C)C)CC(C)C)S(=O)(=O)c1cccs1	39	-4.1*	0.9	8	-1.2	6	0.067*
Cc1cc(NC(=O)CSc2nc3ccccc3c(=O)n2C2CCCC2)no1	6	2.9*	0.8	16	0.37	23	?
CCOC(=O)c1cnc2ccc(OCC)cc2c1NCc1cccnc1	65*	3.7*	0.7	2	-2.1	29	0.089
O=C1N/C(=C/c2ccc(N3CCOCC3)o2)C(=O)N1c1cccc(Cl)c1	2	-4.9*	0.8	8	-2.3	16	0.039*
CCNC(=S)N(Cc1cc2cc(C)ccc2[nH]c1=O)C1CCCC1	36	-1.2	0.9	-16	0.05	9	nt
Cc1nc(C)c2c(=O)cc(-c3ccccc3)[nH]c2n1	13	1.2*	1	-15	-0.37	4	0.091
S=C(c1ccc(-c2ccc(Br)cc2)o1)N1CCOCC1	nt	2.4*	nt	nt	3	nt	0.078
Cc1ccc(C(=O)NC(C#N)=C(Cl)Cl)cc1	15	-2	1.1	19	1.4	-7	0.061*
O=C(CCN1CCOCC1)NNC(=S)NC(=O)c1ccccc1	-9	-0.84	0.6	-1	0.94	36	nt
CC(C)(C)CC(C)(C)NC(=S)Nc1ccc2nc(-c3ccccn3)c(-c3ccccn3)nc2c1	10	-2	0.7	5	-2.8	35	nt
Cc1sc2nc(CN3CCOCC3)nc(NCCc3ccccc3)c2c1C	27	nt	0.8	25	-2.3	16	nt
OCCC1CN(Cc2ccccc2-c2ccco2)CCN1C1CCCC1 (stereo not given)	40	-4*	0.8	12	-2.9	16	0.051*
C/C(=N\NC(=O)c1ccc(Cl)c(S(=O)(=O)Nc2ccccc2Cl)c1)c1ccncc1	1	nt	0.7	-6	-0.42	30	nt
CC1(c2ccccc2)CC(C)(C)N(C(=O)C2CCCO2)c2ccccc21 (stereo not given)	87*	-3.6*	0.9	42	-0.31	11	0.058*
CCOC(=O)COc1cc([N+](=O)[O-])cc2cccnc12	-2	nt	nt	-8	1.7	nt	nt
Cc1ccc(S(=O)(=O)N2CCN(C(=O)CSc3nnnn3C)C2)cc1	-6	nt	0.9	-10	nt	8	nt
Cc1cc(C)nc(/N=C2\NC(=O)CC(C(=O)O)N2c2ccc(Cl)cc2)n1 (stereo not given)	-2	nt	0.9	13	-0.42	6	0.082
CCN1CCN(c2cc(C)c3cc(NC(=O)c4cccc(OC)c4)ccc3n2)CC1	nt	nt	nt	nt	0.56	nt	nt
O=C(/C=C/c1ccc([N+](=O)[O-])cc1)N(c1ccccn1)C1CCCCC1	8	5.7*	0.8	11	0.17	22	0.076
Cc1ccc2oc(=O)c3cc(C(=O)Nc4cc(-c5cccc(F)c5)no4)sc3c2c1	-9	-1.2	0.9	-10	0.93	7	nt
SMILES	L major viab	ROMK primary	Diaphorase act	WT yeast gro inh	Cl transport mod	Diaph inh CS	ROMK retest
O=C(NCC1(c2ccccc2)CCCC1)c1ccc(Br)o1	9	nt	0.8	3	-1.8	16	nt
CC1c2nc3ccccc3n2C(CC(=O)NC2CC2)C(=O)N1Cc1ccccc1 (stereo not given)	-2	nt	1	-16	-0.21	3	nt
CCOC(=O)COc1ccccc1C1Nc2ccccc2C(=O)N1c1cccc(Cl)c1 (stereo not given)	31	nt	0.6	3	0.0092	40	nt
CCC(C)(C)n1nnnc1C(c1ccc(C)cc1)N(Cc1ccco1)Cc1cccs1 (stereo not given)	18	nt	0.8	30	-1.1	18	nt
N#CCN1C(=O)C2CCCN2c2ccc(S(=O)(=O)N3CCOCC3)cc21 (stereo not given)	-2	-0.42	1	1	-0.19	-3	nt
COc1ccc(OC)c(-c2cc(-c3cccnc3)nc(N)c2C#N)c1	nt	3.5*	nt	nt	-0.3	nt	0.076
O=C(c1cccc(C(=O)N(c2ccccn2)C2CCCCC2)c1)N(c1ccccn1)C1CCCCC1	-1	-0.4	1	-1	0.021	-1	nt
COC(=O)c1cc(C(=O)c2ccc(Cl)cc2)n2c(=O)/c(=C\N(C)C)sc12	9	-0.18	0.8	2	0.7	18	nt
C=C(C)CN(CC)c1nc(N)c(C#N)c(CC#N)c1C#N	13	-2.6*	0.9	-10	nt	14	0.055*
Cc1ccc2nc(=O)c(NNc3ccccc3)cnc2c1	-2	6.6*	0.8	17	0.14	17	0.11*
N#C/C(=C\c1cccc([N+](=O)[O-])c1)c1ccccn1	34	-3.6*	1.1	-10	0.054	-6	0.046*
Cc1c(C(=O)N(C)C)sc2nc(-c3ccccn3)[nH]c(=O)c12	30	-0.46	0.8	5	0.22	18	nt
CC1=C(C(=O)N(C)C)C(c2ccc(N3CCOCC3)cc2)NC(=O)N1 (stereo not given)	10	0.66	1	-10	0.63	0	nt
CN(C)CCNC(=S)Nc1ccccc1C(C)(C)C	0	-0.65	0.9	-5	-0.1	8	nt
Oc1ccc(/C=C/c2ccc3ccccc3n2)cc1	17	0.42	0.8	30	-3.4	20	nt
COc1ccc(OC)c(C2C(C(=O)c3ccccc3)=C(C)Nc3nc4ccccc4n32)c1 (stereo not given)	79*	2.5*	0.9	-7	0.014	8	0.068*
COc1ccccc1S(=O)(=O)Cc1ccc(C(=O)NC2CCCCC2)o1	-6	nt	0.8	-9	0.14	18	0.083
COc1ccc(/C(C#N)=C/c2ccccn2)cc1	nt	0.7	nt	nt	-0.61	nt	nt
O=P(COCCCCCOCP(=O)(c1ccccc1)c1ccccc1)(c1ccccc1)c1ccccc1	40	-0.75	0.8	-18	-2.8	19	nt
O=C(NCc1nnc(SCc2ccc(F)cc2)n1-c1ccccc1)C12CC3CC(CC(C3)C1)C2	19	-2.5*	0.8	14	-2.3	24	0.056*
COC(=O)Cn1c(=NC(=O)CN2C(=O)CCC2=O)sc2cc(S(N)(=O)=O)ccc21	-7	0.58	1	-24	1.8	1	nt
O=C(Nc1nccs1)C1CCN(S(=O)(=O)c2c(Cl)cccc2Cl)CC1	-4	-2.1	0.9	10	-0.57	9	nt
CC(C)C[C@@H](CSc1ccc(Br)cc1)N1CCN(C)CCC1=O	nt	nt	nt	nt	0.56	nt	0.075
